Source: publication PMC9075408 (Journal of the American Heart Association: Cardiovascular …, 2021)

Assays:
[1] = Plasma and hippocampal levels of 1-DL-MTRP by HPLC-MS/MS in CA/CPR rats; type: in vivo; conditions: rat
[2] = test system: rats resuscitated from cardiac arrest; assay: CPR outcomes and survival in rat model of electrically induced CA/CPR; type: in vivo
[3] = test system: rats resuscitated from cardiac arrest; assay: Hemodynamics; type: in vivo, rat; conditions: mean±SD
[4] = test system: rats resuscitated from cardiac arrest; assay: Myocardial function by transthoracic echocardiography in CA/CPR rats; type: in vivo, rat
Summary of the method: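 Rats were pretreated by gavage with test compound (800 mg/kg per dose) or 1% carboxymethylcellulose 16 and 2 h before 8 min untreated CA and 8 min CPR. At 4 and 96 h post-ROSC, LV systolic function was assessed by transthoracic M-mode, 2D, pulsed, color and tissue Doppler echocardiography. Anaesthesia at 96 h was intraperitoneal thiopental 50 mg/kg, with 10 mg/kg recall doses if needed. Analysis used ordinary 2-way ANOVA with Sidak post hoc.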

[5] = test system: rats resuscitated from cardiac arrest; assay: Plasma high-sensitivity cardiac troponin T; type: in vivo, rat; conditions: median [quartile 1–quartile 3]
Summary of the method: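 Arterial blood was drawn from the femoral cannula into K3-EDTA tubes 15 min before CA and at 4 and 96 h post-ROSC. Rats had received gavage test compound (800 mg/kg per dose) or carboxymethylcellulose vehicle 16 and 2 h pre-CA, then 8 min CA and 8 min CPR. Plasma hs-cTnT was measured by electrochemiluminescence immunoassay and analysed by ordinary 2-way ANOVA with Sidak test.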

[6] = test system: rats resuscitated from cardiac arrest; assay: Neurological deficit score; type: in vivo, rat; conditions: 24, 48, 72, and 96 hours post-ROSC, all time points; score 0 (normal) to 500 (brain death)
[7] = test system: IL1β and Arg1 mRNA, brain cortex; assay: Inflammatory gene expression; type: in vivo, rat; conditions: brain cortex 96 hours post-ROSC; not statistically significant
Summary of the method: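 Male Sprague-Dawley ex-breeder rats underwent 8 min untreated CA and 8 min CPR after gavage with test compound (800 mg/kg per dose) or 1% carboxymethylcellulose vehicle 16 and 2 h before CA; naive rats served as controls. At 96 h post-ROSC, cortical RNA was analysed by SYBR Green real-time PCR with exon-spanning primers and Gapdh reference. Results were calculated by ΔΔCt as fold induction, mean±SD, n=4-6/group, Kruskal-Wallis/Dunn's.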

[8] = test system: kynurenine pathway (IDO, tryptophan→kynurenine step)
[9] = test system: kynurenine pathway (IDO, tryptophan→kynurenine step); conditions: 96 hours post-ROSC
[10] = 2 oral doses of 800 mg/kg 16 and 2 hours before CA, 15 minutes pre-CA and 2 hours post-ROSC
[11] = 2 oral doses of 800 mg/kg 16 and 2 hours before CA, 96 hours post-ROSC

Structure (SMILES): Cn1cc(CC(N)C(=O)O)c2ccccc21 (racemic) [1‐DL‐MTRP, 1‐methyl‐DL‐tryptophan]
- 1-DL-MTRP plasma concentration, average [1, 10]: 34 µg/mL
- 1-DL-MTRP plasma concentration, range [1, 10]: 20 to 40 µg/mL
- 1-DL-MTRP hippocampal concentration, average [1, 11]: 11.4 µg/g
- 1-DL-MTRP plasma concentration, average [1, 11]: 21 µg/mL
- drug levels (plasma and brain) as molar concentrations ([1]; 96 hours post-ROSC): 52 to 96 µM
- Resuscitation, no./total ([2]; 800 mg/kg by gavage 16 and 2 h before CA, 8 min CA, 8 min CPR): 15/17
- Time to ROSC ([2]; median [quartile 1–quartile 3]): 481 [370–482] s
- 4-h survival, no./resuscitated ([2]; rat, in vivo): 15/15
- 96-h survival, no./resuscitated ([2]; rat, in vivo): 10/15
- Shocks to ROSC ([2]; rat, in vivo): 1 no.
- animals that survived up to 96 hours after CA ([2]; vehicle 62%): 66%
- successfully resuscitated animals ([2]; vehicle 84%): 88%
- CPP ([3]; PR 10 min): 57±21 mm Hg
- DAP ([3]; PR 10 min): 57±21 mm Hg
- HR ([3]; PR 10 min): 237±54 beats per min
- MAP ([3]; PR 10 min): 76±20 mm Hg
- SAP ([3]; PR 10 min): 103±17 mm Hg
- CPP ([3]; PR 1 h): 84±9 mm Hg
- DAP ([3]; PR 1 h): 84±9 mm Hg
- HR ([3]; PR 1 h): 335±12 beats per min
- MAP ([3]; PR 1 h): 96±9 mm Hg
- SAP ([3]; PR 1 h): 117±9 mm Hg
- CPP ([3]; PR 2 h): 81±12 mm Hg
- DAP ([3]; PR 2 h): 81±12 mm Hg
- HR ([3]; PR 2 h): 360±20 beats per min
- MAP ([3]; PR 2 h): 96±13 mm Hg
- SAP ([3]; PR 2 h): 118±12 mm Hg
- CPP ([3]; PR 3 h): 75±15 mm Hg
- DAP ([3]; PR 3 h): 74±15 mm Hg
- HR ([3]; PR 3 h): 358±23 beats per min
- MAP ([3]; PR 3 h): 89±16 mm Hg
- SAP ([3]; PR 3 h): 111±18 mm Hg
- CPP ([3]; PR 4 h): 73±20 mm Hg
- DAP ([3]; PR 4 h): 78±15 mm Hg
- HR ([3]; PR 4 h): 351±51 beats per min
- MAP ([3]; PR 4 h): 94±17 mm Hg
- SAP ([3]; PR 4 h): 115±17 mm Hg
- CPP ([3]; Pre-CA): 109±13 mm Hg
- DAP ([3]; Pre-CA): 114±12 mm Hg
- HR ([3]; Pre-CA): 375±34 beats per min
- MAP ([3]; Pre-CA): 127±13 mm Hg
- SAP ([3]; Pre-CA): 151±13 mm Hg
- LVEF ([4]; PR 4 h): 36.8±3.2%
- LVEF ([4]; PR 96 h): 75.3±3.2%
- hs-cTnT ([5]; PR 4 h): 4965 [2978–5242] pg/mL
- hs-cTnT ([5]; PR 96 h): 64 [36–278] pg/mL
- hs-cTnT ([5]; Pre-CA): 98 [66–111] pg/mL
- NDS values vs vehicle-treated rats [6]: lower
- Arg1 gene expression [7]: tendency towards an increase
- CA-induced IL1β upregulation (mRNA) [7]: slightly reduced
- plasma kynurenine levels, % lower than in vehicle-treated rats ([8]; 15 minutes pre-CA, P=0.0243): 24%
- plasma kynurenine levels following CA vs vehicle-treated rats ([8]; PR 2 hours and PR 96 hours, same time points): markedly lower than in vehicle‐treated rats
- hippocampal kynurenine levels vs vehicle-treated rats ([9]; P=0.0409, comparable to naive rats): significantly lower than in vehicle‐treated rats
- hippocampal 5-HT concentrations ([9]; vs naive rats): superimposable to those measured in naive rats
